According to ChEMBL document CHEMBL1773020, “Discovery of fused bicyclic agonists of the orphan G-protein coupled receptor GPR119 with in vivo activity in rodent models of glucose control” (Bioorg Med Chem Lett, 2011):
Active and inactive are the calls of the source. The rule behind the calls is not given here.

How the values were obtained:
[1] = Elimination half life in iv dosed mouse; format: ADME, organism-based; conditions: in vivo, read-out: beta t1/2 (converted)
[2] = Tmax in po dosed cynomolgus monkey; format: ADME, organism-based, Macaca fascicularis; conditions: in vivo
Salmonella typhimurium = test: Mutagenic activity in Salmonella Typhimurium; format: toxicity, organism-based; conditions: salmonella enterica subsp. enterica serovar typhimurium
[3] = Mutagenic activity in mouse lymphoma; format: toxicity
Rattus norvegicus [4] = test: Antidiabetic activity in ZDF rat assessed as blood glucose level at 10 mg/kg, po measured on day 56; format: functional
How it was run: (§1)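 Male ZDF rats, 6 weeks old, baseline weight 200–250 g, were split into 3 groups by fed body weight and blood glucose. They received vehicle (100% PEG400) or compound daily for 56 days, n = 5–7 per group. Blood glucose and HbA1c were determined on days 1, 31 and 56, and body weight gain was recorded. Results are mean ± standard error.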

Cytochrome P450 2C9 = Cytochrome P450 2C9 (Homo sapiens, UniProt P11712); test: Inhibition of CYP2C9; format: ADME
Sequence of Cytochrome P450 2C9 (P11712 whole entry): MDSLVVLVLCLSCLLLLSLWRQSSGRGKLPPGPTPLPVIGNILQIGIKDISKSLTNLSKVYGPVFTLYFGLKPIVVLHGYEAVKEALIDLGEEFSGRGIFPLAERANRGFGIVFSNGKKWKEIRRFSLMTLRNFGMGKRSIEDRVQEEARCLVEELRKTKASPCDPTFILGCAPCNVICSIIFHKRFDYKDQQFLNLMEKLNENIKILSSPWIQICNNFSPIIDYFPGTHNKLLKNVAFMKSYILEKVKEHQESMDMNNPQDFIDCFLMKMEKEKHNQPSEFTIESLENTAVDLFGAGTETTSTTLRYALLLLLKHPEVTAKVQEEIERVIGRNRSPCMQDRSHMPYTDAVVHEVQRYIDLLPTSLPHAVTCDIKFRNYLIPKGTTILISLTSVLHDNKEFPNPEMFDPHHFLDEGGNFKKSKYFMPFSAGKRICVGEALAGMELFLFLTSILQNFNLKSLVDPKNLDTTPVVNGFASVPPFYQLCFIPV
How it was run: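 Inhibition constant (Ki) determined in human hepatic microsomes.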

Mus musculus = test: Antidiabetic activity in po dosed C57/BL6 mouse assessed as oral glucose tolerance; format: functional; conditions: read-out: MED
How it was run: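 C57/BL6 mice were handled twice and fasted 3–16 h. Compound was given 0–30 min before the first sample. At time 0 a glucose bolus ([…] as printed, po) was given. Tail-nick glucose was read by glucometer at 0, 20, 40, 60 and 120 min.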

Rattus norvegicus [5] = test: Antidiabetic activity in ZDF rat assessed as glycated hemoglobin level at 10 mg/kg, po measured on day 56; format: functional; how it was run: as §1
[6] = Tmax in po dosed dog; format: ADME, organism-based, Canis lupus familiaris; conditions: in vivo
[7] = Oral bioavailability in cynomolgus monkey; format: ADME, organism-based, Macaca fascicularis; conditions: in vivo
[8] = Tmax in po dosed mouse; format: ADME, organism-based; conditions: in vivo
[9] = Plasma protein binding in male rat; format: ADME, cell-free; conditions: read-out: PPB (converted)
[10] = Mutagenic activity in mouse micronuclei; format: toxicity
Rattus norvegicus [11] = test: Volume of distribution at steady state in po dosed Sprague-Dawley rat; format: ADME, organism-based; conditions: in vivo
Rattus norvegicus [12] = test: Antidiabetic activity in po dosed Sprague-Dawley rat assessed as oral glucose tolerance; format: functional; conditions: read-out: MED
How it was run: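 SD rats were fasted 3–16 h, and compound was given po at −30 min after a tail-nick glucose reading. At time 0, glucose 3 g/kg po (6 ml/kg) was given. Glucometer readings were taken at 0, 30, 60 and 120 min. Each rat was used twice, one week apart.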

[13] = Oral bioavailability in dog; format: ADME, organism-based, Canis lupus familiaris; conditions: in vivo
Rattus norvegicus [14] = test: Antidiabetic activity in ZDF rat assessed as blood glucose level at 30 mg/kg, po measured on day 56; format: functional; how it was run: as §1
[15] = Oral bioavailability in Sprague-Dawley rat; format: ADME, organism-based; conditions: in vivo
Rattus norvegicus [16] = test: Antidiabetic activity in ZDF rat assessed as glycated hemoglobin level at 30 mg/kg, po measured on day 56; format: functional; how it was run: as §1
Rattus norvegicus [17] = test: Antidiabetic activity in ZDF rat assessed as body weight gain at 10 mg/kg, po measured on day 56; format: functional; how it was run: as §1
[18] = biological target: Voltage-gated inwardly rectifying potassium channel KCNH2 (Homo sapiens, UniProt Q12809); test: Inhibition of human ERG by patch clamp assay
Sequence of Voltage-gated inwardly rectifying potassium channel KCNH2 (Q12809 whole entry): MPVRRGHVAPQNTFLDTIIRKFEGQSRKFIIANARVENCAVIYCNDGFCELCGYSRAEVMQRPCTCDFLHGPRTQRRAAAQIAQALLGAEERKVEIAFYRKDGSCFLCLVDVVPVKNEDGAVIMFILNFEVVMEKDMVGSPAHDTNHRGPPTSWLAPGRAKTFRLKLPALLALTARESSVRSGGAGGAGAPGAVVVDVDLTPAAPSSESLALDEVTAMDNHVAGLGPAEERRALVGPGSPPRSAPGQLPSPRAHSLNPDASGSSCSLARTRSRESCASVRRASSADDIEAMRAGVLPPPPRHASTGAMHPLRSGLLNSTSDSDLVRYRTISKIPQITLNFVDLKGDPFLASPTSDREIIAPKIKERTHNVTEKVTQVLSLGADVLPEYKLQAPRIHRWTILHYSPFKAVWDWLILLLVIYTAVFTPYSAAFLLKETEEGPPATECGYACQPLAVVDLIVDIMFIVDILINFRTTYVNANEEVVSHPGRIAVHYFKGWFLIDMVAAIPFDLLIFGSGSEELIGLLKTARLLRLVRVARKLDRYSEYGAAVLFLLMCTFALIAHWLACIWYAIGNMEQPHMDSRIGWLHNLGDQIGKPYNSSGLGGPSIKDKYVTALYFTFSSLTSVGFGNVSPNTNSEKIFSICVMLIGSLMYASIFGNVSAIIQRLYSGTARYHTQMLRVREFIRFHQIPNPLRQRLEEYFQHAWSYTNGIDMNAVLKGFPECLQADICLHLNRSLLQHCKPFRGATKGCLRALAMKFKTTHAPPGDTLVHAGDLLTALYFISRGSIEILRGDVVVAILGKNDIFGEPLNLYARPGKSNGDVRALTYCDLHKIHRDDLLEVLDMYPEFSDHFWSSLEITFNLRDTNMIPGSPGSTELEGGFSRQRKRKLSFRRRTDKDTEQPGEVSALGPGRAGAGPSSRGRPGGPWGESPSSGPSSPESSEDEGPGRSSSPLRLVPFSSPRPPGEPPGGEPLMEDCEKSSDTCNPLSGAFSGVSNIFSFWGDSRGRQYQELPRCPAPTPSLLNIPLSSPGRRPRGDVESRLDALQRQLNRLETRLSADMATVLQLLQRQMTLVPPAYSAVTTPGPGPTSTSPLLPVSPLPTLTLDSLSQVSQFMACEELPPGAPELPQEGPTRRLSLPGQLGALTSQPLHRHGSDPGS

Caco-2 = test: Apparent permeability across human Caco2 cells; format: ADME, cell-based
Rattus norvegicus [19] = test: Antidiabetic activity in ZDF rat assessed as body weight gain at 30 mg/kg, po measured on day 56; format: functional; how it was run: as §1
[20] = Elimination half life in iv dosed cynomolgus monkey; format: ADME, organism-based, Macaca fascicularis; conditions: in vivo, read-out: beta t1/2 (converted)
[21] = Plasma protein binding in female cynomolgus monkey; format: ADME, cell-free, Macaca fascicularis; conditions: read-out: PPB
Cynomolgus monkey = test: Volume of distribution at steady state in po dosed cynomolgus monkey; format: ADME, organism-based, Macaca fascicularis; conditions: in vivo
[22] = Plasma protein binding in male cynomolgus monkey; format: ADME, cell-free, Macaca fascicularis; conditions: read-out: PPB
[23] = Elimination half life in iv dosed Sprague-Dawley rat; format: ADME, organism-based; conditions: in vivo, read-out: beta t1/2 (converted)
Rattus norvegicus [24] = test: Antidiabetic activity in hyperglycemic Sprague-Dawley rat model assessed as glucose dependent insulin release at 0.08 mg/kg/min, iv; format: functional, organism-based
How it was run: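 Hyperglycemic clamp in male SD rats fasted overnight. After 1 h of baseline glucose and insulin sampling, vehicle or compound was infused into the jugular vein for 2 h. Glucose was clamped at 100 mg/dl for hours 1–2, then raised to 300 mg/dl for hour 3 by a 30% glucose bolus and variable infusion. Plasma insulin was followed.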

Rattus norvegicus [25] = test: Antidiabetic activity in ZDF rat assessed as glycated hemoglobin level at 10 mg/kg, po measured on day 31
[26] = Tmax in po dosed Sprague-Dawley rat; format: ADME, organism-based; conditions: in vivo
[27] = Elimination half life in iv dosed dog; format: ADME, organism-based, Canis lupus familiaris; conditions: in vivo, read-out: beta t1/2 (converted)
[28] = Plasma protein binding in human; format: ADME, cell-free; conditions: read-out: PPB
[29] = biological target: T1, Glucose-dependent insulinotropic receptor (Rattus norvegicus, UniProt Q7TQN8); test: Agonist activity at rat GPR119 by melanophore assay; format: functional
T1 sequence (Q7TQN8 whole entry): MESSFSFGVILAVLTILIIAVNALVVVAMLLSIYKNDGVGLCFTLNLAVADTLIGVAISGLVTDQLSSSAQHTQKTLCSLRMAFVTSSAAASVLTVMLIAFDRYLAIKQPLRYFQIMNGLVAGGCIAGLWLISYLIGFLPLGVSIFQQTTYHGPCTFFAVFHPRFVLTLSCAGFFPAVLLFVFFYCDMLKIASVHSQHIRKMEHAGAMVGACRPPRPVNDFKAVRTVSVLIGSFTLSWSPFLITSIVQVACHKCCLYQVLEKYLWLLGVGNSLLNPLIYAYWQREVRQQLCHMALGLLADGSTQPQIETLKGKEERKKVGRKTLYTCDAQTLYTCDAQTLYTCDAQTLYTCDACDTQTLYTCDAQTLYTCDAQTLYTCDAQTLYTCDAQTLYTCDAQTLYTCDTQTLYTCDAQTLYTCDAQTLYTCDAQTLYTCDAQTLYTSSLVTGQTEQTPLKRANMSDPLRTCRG
How it was run: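 Agonist EC50 measured in melanophores transfected with the human or rat GPR119 receptor sequence. Values are means of multiple determinations (n).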

[30] = Oral bioavailability in mouse; format: ADME, organism-based; conditions: in vivo
Rattus norvegicus [31] = test: Antidiabetic activity in ZDF rat assessed as glycated hemoglobin level at 30 mg/kg, po measured on day 31
[32] = Plasma protein binding in female rat; format: ADME, cell-free; conditions: read-out: PPB (converted)
Rattus norvegicus [33] = test: Antidiabetic activity in ZDF rat assessed as glycated hemoglobin level at 30 mg/kg, po measured on day 1; format: functional; how it was run: as §1
Rattus norvegicus [34] = test: Antidiabetic activity in ZDF rat assessed as glycated hemoglobin level at 10 mg/kg, po measured on day 1; format: functional; how it was run: as §1
[35] = Aqueous solubility of the compound; format: physicochemical; conditions: buffer

CC(C)OC(=O)N1CCC(Oc2ncnc3c2cnn3-c2ccc(S(C)(=O)=O)cc2F)CC1
half-life [1]: 48 min
Tmax [2]: ≤ 2 h
Activity (Salmonella typhimurium): Non-toxic
Activity [3]: Non-toxic
Activity (Rattus norvegicus [4]): 359.3 mg/dL
Ki (Cytochrome P450 2C9): 100 nM
minimal effective dose (Mus musculus): 3 mg/kg
Activity (Rattus norvegicus [5]): 8.2%
Tmax [6]: 6 h
bioavailability [7]: 44%
Tmax [8]: ≤ 2 h
fraction unbound [9]: 0.07
Activity [10]: Non-toxic
Vdss (Rattus norvegicus [11]): 2.6 L/kg
minimal effective dose (Rattus norvegicus [12]): 10 mg/kg
bioavailability [13]: 22%
Activity (Rattus norvegicus [14]): 105.2 mg/dL
bioavailability [15]: 44%
Activity (Rattus norvegicus [16]): 4.7%
Activity (Rattus norvegicus [17]): 224.9 g
IC50 [18]: 3 µM
permeability (Caco-2): permeable
Activity (Rattus norvegicus [19]): 204.2 g
half-life [20]: 48 min
fraction unbound [21]: ≤ 0.01
Vdss (Cynomolgus monkey): 0.1 L/kg
fraction unbound [22]: ≤ 0.01
half-life [23]: 48 min
Activity (Rattus norvegicus [24]): Active
Activity (Rattus norvegicus [25]): 7.3%
Tmax [26]: ≤ 2 h
half-life [27]: 48 min
fraction unbound [28]: ≤ 0.01
EC50 [29]: 33 nM
bioavailability [30]: 44%
Activity (Rattus norvegicus [31]): 5.2%
fraction unbound [32]: 0.034
Activity (Rattus norvegicus [33]): 3.4%
Activity (Rattus norvegicus [34]): 3.5%
solubility [35]: soluble
